# In the library only some 2.5% were active in any assay of this set; here they are far more common.
# PAX8 reporter = inhibitors of PAX8-driven TPO luciferase reporter, primary screen, RMG-I cells, single concentration. inhibition, % at 12.6 µM. SteadyGlo, 24 h. actives 1.2% (n = 360,000);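 active = mean replicate inhibition at least 60% with every replicate also reaching 60%; inconclusive = only one of the two criteria is met; inactive = mean below 60% and not all replicates reaching 60%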;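 also: luciferase light reporting Pax8 driven TPO promoter activity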
# Glyco luc inh = increase of ERlucT glycosylation luciferase signal, primary screen, N-linked glycosylation inhibitor project, D54 ERlucT cells, luminescence, set 2; AID 588692, 2011; reporter increase, % at 12.5 µM; actives 0.23% (n = 360,000); D54 ERlucT glycosylation luciferase reporter, 24 h; percent of 100 nM tunicamycin response;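 active = mean luciferase reporter signal, scaled so untreated is 0 and the glycosylation-blocking control 100, at or above a set limit in every replicate; inconclusive = mean reaches the limit but not every replicate does; inactive = mean below the limit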;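 also: luciferase carries N-glycosylation sites so blocking glycosylation raises the light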
# EWS-Fli inh = EWS/Fli-driven NR0B1 reporter inhibitors, primary screen, A673 cells, NR0B1 luciferase, luminescence, MLPCN library; viability-normalised; inhibition, % at 12.6 µM; actives 0.67% (n = 350,000); AID 651661, 2012;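 active = mean inhibition of at least 50% after viability correction, with every replicate also passing that limit; inconclusive = mean reaches 50% but only one of two replicates passes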;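 also: firefly luciferase signal divided by Alamar Blue viability fluorescence both relative to DMSO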
# Env fusion inh = inhibitors of HIV-1 Env-driven cell-cell fusion, primary screen, HeLa-JRFL effector, CEM21 target cells, luciferase; actives 1.1% (n = 360,000); inhibition, % at 12.3 µM; AID 651610, 2012;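 active = mean replicate inhibition score of at least 50 and every replicate individually at or above 50; inconclusive = only one of the two criteria met; inactive = mean below 50 and not all replicates reaching 50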
# AF4-AF9 inh = inhibitors of AF4 peptide binding to AF9, primary screen, biochemical, AlphaScreen, biotin-AF4 peptide, FLAG-AF9, single point; inhibition, % at 10 µM; AID 651704, 2012; actives 0.47% (n = 350,000);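 active = every replicate reaching a set inhibition limit, whatever the replicate mean, cut at about 25% in these data; inconclusive = mean inhibition reaches that limit but some replicates miss it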
# Target sequence (P42568 whole entry, looked up): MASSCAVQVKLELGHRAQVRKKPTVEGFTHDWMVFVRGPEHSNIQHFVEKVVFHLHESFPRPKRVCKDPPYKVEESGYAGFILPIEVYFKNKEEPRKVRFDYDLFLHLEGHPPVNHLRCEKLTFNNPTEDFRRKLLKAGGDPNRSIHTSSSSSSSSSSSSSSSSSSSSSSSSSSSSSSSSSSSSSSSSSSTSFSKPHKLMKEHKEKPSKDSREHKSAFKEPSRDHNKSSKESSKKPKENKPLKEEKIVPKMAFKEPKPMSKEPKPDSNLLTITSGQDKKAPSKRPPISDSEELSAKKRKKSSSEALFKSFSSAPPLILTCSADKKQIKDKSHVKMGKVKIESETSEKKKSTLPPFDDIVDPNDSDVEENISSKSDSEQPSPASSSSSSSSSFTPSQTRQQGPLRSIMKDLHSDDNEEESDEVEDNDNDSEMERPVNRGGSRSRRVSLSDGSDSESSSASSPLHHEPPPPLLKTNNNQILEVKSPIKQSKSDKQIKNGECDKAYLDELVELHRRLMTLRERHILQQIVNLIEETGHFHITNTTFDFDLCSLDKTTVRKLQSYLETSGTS
# FN deposit inh = inhibitors of fibronectin matrix deposition, primary screen, AH1F cells, Alexa488-fibronectin fluorescence, plate reader; AH1F fibroblasts, overnight; inhibition, % at 12.6 µM; actives 0.086% (n = 350,000);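 active = mean inhibition across replicates of 30% or more, regardless of how many single replicates reach that level; inconclusive = mean under 30% yet at least half of replicates reach 30%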
#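 Material: AH1F fibroblasts assembling fluorescent fibronectin matrix; amount: 10000 AH1F cells/well; medium: DMEM, 2% serum; reagent: Alexa488-fibronectin, 24 nM final in well; dosing: single compound dose, delivered by pin transfer; incubation: 1 h adhesion, overnight exposure; detection: fluorescence after three HBSS washes, excitation 485 nm, emission 525 nm; measure: fibronectin deposition inhibition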
# Hits are given with their value; – = inactive; ? = inconclusive; · = no result given.
SMILES,PAX8 reporter,Glyco luc inh,EWS-Fli inh,Env fusion inh,AF4-AF9 inh,FN deposit inh
COC(=O)C1=C(c2cc3ccccc3o2)C[C@@H]2CC[C@H]1N2C(=O)N1CCOCC1,–,36,–,–,–,–
CCC(C)(C)n1nnnc1C(c1cccs1)N1CC=C(c2ccc(F)cc2)CC1 (stereo unspecified),·,–,·,96,·,–
Cc1cccc(C)c1-n1nnnc1C(c1cccc2ccccc12)N1CCC(n2c(=O)[nH]c3ccccc32)CC1 (stereo unspecified),–,–,–,74,–,·
O=C1NC(=O)C2(Cc3ccccc3N3CCCC32)C(=O)N1 (stereo unspecified),·,–,·,61,·,·
COCCNC(=O)c1c(N)n(CCC(C)C)c2nc3ccccc3nc12,·,–,·,59,·,·
CC(C)(C)n1nnnc1C(C1CC1)N1CCC(n2c(=O)[nH]c3ccccc32)CC1 (stereo unspecified),–,–,–,–,–,·
COC(=O)C1=C(c2ccc(OCc3ccccc3)cc2)C[C@@H]2CC[C@H]1N2C(=O)NCc1ccc([N+](=O)[O-])cc1,68,–,–,–,–,–
Clc1ccc(COC(Cn2ccnc2)c2ccc(Cl)cc2Cl)cc1 (stereo unspecified),–,–,–,–,–,–
CCN1/C(=C/C=C/C2=[N+](CC)c3ccccc3C2(C)C)C(C)(C)c2ccccc21,106,–,59,–,–,–
CCOC(=O)CC(NC(=O)C(Cc1ccc(N(CCCl)CCCl)cc1)NC(C)=O)C(=O)OCC (stereo unspecified),–,–,68,–,–,–
N#Cc1ccc2nc(-c3ccc(CN4CCC(n5c(=O)[nH]c6ccccc65)CC4)cc3)c(-c3ccccc3)nc2c1,91,·,–,–,–,·
COc1ccc(-c2ccc([C@H]3[C@H]4CN(C(=O)Cc5ccncc5)CCCCN4[C@H]3CO)cc2)cc1,–,·,–,·,–,·
Fc1ccc(C2=CCN(C(c3cccs3)c3nnnn3CCc3ccccc3)CC2)cc1 (stereo unspecified),·,–,·,–,·,–
COc1ccc(-n2nnnc2C(c2cc3ccccc3o2)N2CCC(n3c(=O)[nH]c4ccccc43)CC2)cc1 (stereo unspecified),–,–,–,–,–,–
CCCCNC(=O)c1c(N)n(CCCOC)c2nc3ccccc3nc12,–,–,·,–,·,·
O=c1[nH]c2ccccc2n1C1CCN(C(c2cccc3ccccc23)c2nnnn2-c2ccc3c(c2)OCCO3)CC1 (stereo unspecified),98,–,–,–,–,–
COC(=O)C1=C(c2cccc(OCc3ccccc3)c2)C[C@@H]2CC[C@H]1N2C(=O)NCc1cc(C)oc1C(F)(F)F,63,–,–,–,–,–
COC(=O)[C@H]1[C@H](CO)[C@H]2Cn3c(ccc(-c4ccc(OC)cc4)c3=O)[C@@H]1N2C(=O)c1ccccc1F,–,·,–,·,–,·
Cc1cccc2nc(-c3ccccc3)c(-c3ccc(CN4CCC(n5c(=O)[nH]c6ccccc65)CC4)cc3)nc12,–,·,–,–,–,–
COc1ccc(-c2ccc3n(c2=O)C[C@H]2[C@H](CO)[C@@H](C(=O)O)[C@@H]3N2C(=O)c2ccccc2F)cc1,·,·,–,–,–,·
CC(C)(O)/C=C/C(=O)C(C)(O)C1C(O)CC2(C)C3CC=C4C(C=C(O)C(=O)C4(C)C)C3(C)C(=O)CC12C (stereo unspecified),91,–,–,81,–,46
O=c1[nH]c2ccccc2n1C1CCN(C(c2cc3ccccc3o2)c2nnnn2-c2ccc3c(c2)OCCO3)CC1 (stereo unspecified),103,–,–,–,–,–
c1ccc2c(c1)Sc1ccccc1N2CC1CN2CCC1CC2 (stereo unspecified),–,–,–,–,27,–
O=C1NC(=O)C2(Cc3ccccc3N3CCCC32)C(=O)N1c1ccccc1 (stereo unspecified),·,–,·,–,·,–
CC(=O)NC(Cc1ccc(N(CCCl)CCCl)cc1)C(=O)NC(C(=O)O)C(C)C (stereo unspecified),–,–,–,–,–,–
SMILES,PAX8 reporter,Glyco luc inh,EWS-Fli inh,Env fusion inh,AF4-AF9 inh,FN deposit inh
CC1CCC/C=C/C2CC(O)CC2C(O)/C=C/C(=O)O1 (stereo unspecified),127,–,·,107,·,–
COC(=O)C1=C(c2ccc(OCc3ccccc3)cc2)C[C@@H]2CC[C@H]1N2C(=O)NCc1ccc(C(C)(C)C)cc1,86,–,–,–,–,–
O=C(Cc1ccccc1)N1C[C@@H]2[C@H](c3ccccc31)[C@@H](CO)N2Cc1ccccc1,–,·,–,·,–,·
Clc1ccc(C(c2ccc(Cl)cc2)n2cc[n+](CC(OCc3ccc(Cl)cc3Cl)c3ccc(Cl)cc3Cl)c2)cc1 (stereo unspecified),97,–,–,?,–,–
OC[C@H]1Nc2ccc(C#Cc3cccnc3)cc2[C@H]2NCC[C@H]21,·,·,–,·,–,–
COC(=O)C1=C(c2cccc(OCc3ccccc3)c2)C[C@@H]2CC[C@H]1N2C(=O)NCc1cccc(C(F)(F)F)c1,–,–,–,–,–,–
COc1cccc(-c2ccc([C@@H]3[C@@H](CO)N4CCCCN(C(=O)Cc5ccncc5)C[C@H]34)cc2)c1,–,·,·,·,–,–
COC(=O)C1=C(c2cccc(OCc3ccccc3)c2)C[C@@H]2CC[C@H]1N2C(=O)NCc1ccc([N+](=O)[O-])cc1,–,–,–,–,–,–
COC(=O)[C@@H]1[C@@H](CO)[C@@H]2Cn3c(ccc(-c4cccnc4)c3=O)[C@H]1N2S(=O)(=O)c1ccccc1C,–,·,–,–,–,·
C[C@]12CCC3C(CC[C@H]4C[C@@H](O)CC[C@]34C)[C@H]1C=CC2=O (stereo partly specified),–,–,–,–,–,–
O=C(Cc1ccccc1)N1CCCCN2[C@@H](CO)[C@@H](c3ccc(-c4ccccc4)cc3)[C@@H]2C1,–,·,·,·,–,·
CN1/C(=C\C=Nc2ccccc2)C(C)(C)c2ccccc21,·,–,·,64,–,–
COC(=O)C1=C(c2ccc(OCc3ccccc3)cc2)C[C@@H]2CC[C@H]1N2C(=O)NCc1ccccc1,–,–,–,–,–,–
COC(=O)[C@H]1[C@H](CO)[C@H]2Cn3c(ccc(-c4ccccc4)c3=O)[C@@H]1N2CCc1ccccc1,·,·,–,·,–,·
CC12CCC(O)CC1CCC1C2CCC2(C)C(C3=CC(=O)OC3)C(O)CC12O (stereo unspecified),–,–,–,74,–,–
C/C(=C\c1ccc(N(C)C)cc1)[N+](=O)[O-],·,–,52,·,–,·
O=C(Cc1ccccn1)N1CCCCN2[C@H](CO)[C@@H](c3ccc(-c4ccc(F)cc4)cc3)[C@H]2C1,–,·,–,·,–,·

# Screens: PubChem BioAssay, Broad Institute
